# Hits are enriched below; roughly 2% of the tested compounds scored in any of these assays.
# CAL PDZ FP-1: CAL PDZ (human) peptide binding inhibition | Q9HD26 | purified CAL PDZ, TMR-peptide fluorescence polarization, 1 h | inhibition, % at 24.9 µM | hit rate 0.92% among 300,000;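 active means mean inhibition of at least 30% with at least half of replicates also reaching 30%; inconclusive means no clear call, values can overlap the other calls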;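 further: 0% = DMSO neutral control and 100% = excess unlabeled competitor peptide PRC23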
# PKA-R2B act: activates the human PKA-R2B holoenzyme complex. P22694+P31323. PKA-R2B holoenzyme dissociation, Cy5-IP20 fluorescence polarization; R2B truncated from residue 108, S112A mutant; 0% DMSO only, 100% 113 µM cGMP. activation, % at 11.4 µM. hit rate 0.079% among 340,000. AID 504700;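 active means activation above a cutoff set at the mean over all compounds plus 3 SD, cut at about 18% in these data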;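 further: higher means more holoenzyme dissociation and a rise in polarization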
# NTR1 agonist: NTR1 (human) agonism | hit rate 0.17% among 330,000 | P30989 | activation, % at 20 µM | NTR1-U2OS beta-arrestin-GFP spot imaging, agonist mode | AID 493036;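 active means activation at or above 40% of the spot to cytoplasm intensity ratio, with at least 20 cells analyzed; inconclusive means wells under 20 cells, flagged as cytotoxic or low count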;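 further: 0% = DMSO without peptide and 100% = 100 nM NTR1 peptide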
# Target sequence (P30989 whole entry, looked up): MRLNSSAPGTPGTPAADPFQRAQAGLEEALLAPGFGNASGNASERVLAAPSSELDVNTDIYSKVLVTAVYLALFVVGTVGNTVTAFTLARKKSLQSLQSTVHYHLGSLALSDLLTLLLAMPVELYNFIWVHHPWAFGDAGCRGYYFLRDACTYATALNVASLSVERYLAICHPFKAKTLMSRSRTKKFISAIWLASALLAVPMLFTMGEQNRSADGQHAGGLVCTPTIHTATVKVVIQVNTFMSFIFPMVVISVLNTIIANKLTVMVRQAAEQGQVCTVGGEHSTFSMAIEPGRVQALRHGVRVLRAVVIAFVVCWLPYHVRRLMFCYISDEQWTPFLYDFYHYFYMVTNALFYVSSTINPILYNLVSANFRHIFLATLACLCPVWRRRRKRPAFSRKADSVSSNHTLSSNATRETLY
# CAL PDZ FP-2: human CAL PDZ-peptide interaction inhibition | Q9HD26 | purified CAL PDZ, TMR-peptide fluorescence polarization, 1 h | inhibition, % at 20 µM | hit rate 0.02% among 330,000 | AID 504414;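 active means highest replicate inhibition of at least 40%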;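 further: plate controls were DMSO neutral control wells for no effect and unlabeled competitor peptide control wells for full effect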
#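 material = purified tagged CAL PDZ domain construct (CerCALP) | compound dosing = 20 µM, one dose | times = 1 h at RT | measured by = fluorescence polarization from S- and P-plane intensities, G-factor corrected | read-out = inhibition from polarization loss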
# PKA-R1A act: PKA-R1A complex activation; AID 504707; PKA-R1A dissociation, Cy5-IP20 fluorescence polarization; scaled: DMSO 0%, 113 µM cGMP 100%; hit rate 0.083% among 340,000; activation, % at 11.4 µM; P00514+P68181;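 active means percent activation above the mean of all tested compounds plus 3 SD, cut at about 19% in these data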;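 further: higher means more PKAc released from R1A so a rise in polarization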
# dFosB act-1: activators of mouse delta FosB homodimer | activation, % at 25 µM | P13346 | purified delta FosB, TAMRA-CDK5 oligo fluorescence polarization; percent of positive-control signal above neutral wells | hit rate 0.99% among 340,000;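 active means mean activation above about 17%, with every replicate also reaching it, limit read from the data, passing the limit was not always enough; inconclusive means only one of the two conditions met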
# dFosB act-2: enhances mouse delta FosB homodimer binding to DNA; AID 588690; 2,400 tested, under 10 active; purified delta FosB, TAMRA-CDK5 oligo fluorescence polarization; normalised: neutral wells 0, positive control 100; activation, % at 24.9 µM; shares compounds with dFosB act-1;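 active means highest replicate activation at or above 34% and every replicate reaching that threshold; inconclusive means meets only one of the two criteria; inactive means meets neither criterion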;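 further: higher polarization means more probe DNA bound by delta FosB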
# Starred values were filed as active, the others as inactive; ? = inconclusive; . = no result shown.
SMILES,CAL PDZ FP-1,PKA-R2B act,NTR1 agonist,CAL PDZ FP-2,PKA-R1A act,dFosB act-1,dFosB act-2
Cc1ccc(C)c(NC(=O)CCC(=O)NNS(=O)(=O)c2ccc(Cl)cc2)c1,-8,10,2,0,1,23*,-1
CCn1c(N2CCN(C(c3ccccc3)c3ccccc3)CC2)nc2c1c(=O)[nH]c(=O)n2C,0,0,.,-1,-10,0,.
CC(=O)Nc1ccc(-c2cc(N)n(-c3ccccc3)n2)cc1,9,-6,-1,-1,-3,-7,.
Brc1ccc(-c2ccc(/C=N/Nc3nc(N4CCOCC4)nc(N4CCOCC4)n3)o2)cc1,.,-1,14,-1,-2,3,.
O=C(COC(=O)CNC(=O)c1sc2ccccc2c1Cl)Nc1c(Cl)cc(Cl)cc1Cl,.,-6,2,0,-4,40*,8
Cc1cc(C(=O)N/N=C/c2cc(Br)cc(Br)c2OC(=O)c2cccc(F)c2)n[nH]1,.,-4,13,-1,-12,53*,4
Cc1ccc(Nc2nc(N)nc(CSc3nc4ccccc4s3)n2)cc1,2,-2,20,-2,-9,53*,0
CSCCC(=O)NC1CCCN(CCc2ccccc2)C1 (centres undefined),2,-4,1,0,-1,-11,.
Cc1ccc(Cn2nc(C)c(NC(=O)CSc3n[nH]c(C)c3[N+](=O)[O-])c2C)cc1,-3,7,-1,0,1,30*,0
O=C(NNc1ccccc1[N+](=O)[O-])Nc1ccc(Cl)c(Cl)c1,-2,-3,15,0,-4,29*,5
COc1cccc(NC(=O)CCCn2c(=O)[nH]c3ccccc3c2=O)c1,-1,-4,-1,-1,1,-10,.
COc1ccc(OC)c(NC(=O)CSc2nc3scc(C)c3c(=O)[nH]2)c1,-1,-9,0,-2,12,-4,.
CCOc1ccccc1CN1C(=O)NC2(CCCCCC2)C1=O,-1,14,0,0,2,-1,.
NC(=O)c1cc(S(=O)(=O)Nc2ccccc2)cs1,6,-11,0,-1,-16,4,.
O=C(NCCCN1CCOCC1)c1c(O)c2cc(Br)cc(Br)c2[nH]c1=O,-10,3,-2,0,1,-2,.
Cc1ccc(/C=C2\SC(=S)N(CCCC(=O)Nc3cc(C)on3)C2=O)cc1,-5,-1,2,-1,-10,9,.
COc1ccc(/C=N/NC(=O)CN(C2=NS(=O)(=O)c3ccccc32)c2ccccc2)cc1OC,-4,4,3,-2,-1,3,.
COc1ccccc1NC(=O)Nc1nnc(CC(=O)Nc2cccc(C)c2)s1,-1,12,1,-3,-6,32*,5
Cc1nnc(-c2cnn(C)c2N)n1CCCN(C)C,10,0,0,-1,-4,-3,.
COc1ccc(CN(C)CC(O)COc2ccc(-c3ccccc3)cc2)cc1OC (centres undefined),-2,-1,4,-2,-12,19*,-8
O=C(C1CCCC1)N1CCC(CC2CC(c3cccc(Br)c3)=NO2)(C(=O)NCC2CCCCC2)CC1 (centres undefined),-5,-7,-1,-2,1,-13,.
O=C(C[C@H]1C/C=C\CC[C@H](Cc2ccc(F)cc2)C(=O)O[C@@H](c2ccccc2)CNC1=O)N[C@@H](CO)Cc1ccccc1,0,-13,14,-1,-7,?,.
Cc1ccccc1NC(=O)N1CCN(C/C=C/c2ccccc2)CC1,-2,1,0,-1,-5,-6,.
Cc1nc2cc(N3CCCCC3)c(NC(=O)c3ccncc3)cc2c(=O)n1Cc1ccccc1,.,-7,.,0,0,24*,6
NC(=O)c1nc(-c2cccs2)nc2c1[nH]c(=O)n2-c1ccc(F)cc1,.,-1,4,0,-8,123*,1
SMILES,CAL PDZ FP-1,PKA-R2B act,NTR1 agonist,CAL PDZ FP-2,PKA-R1A act,dFosB act-1,dFosB act-2
O=C(Cn1nnc2c(cnn2-c2ccccc2)c1=O)NCc1cccs1,.,2,-2,1,-4,38*,5
Cc1ccc(S(=O)(=O)NN=CC=CC=NNS(=O)(=O)c2ccc(C)cc2)cc1,.,0,.,.,16,.,.
Cc1ccc(C)c(NC(=O)CS(=O)(=O)c2c[nH]c3ccccc23)c1,1,0,-3,.,-3,1,.
CC(=O)c1sc(NC(=O)c2cc(=O)c3ccccc3o2)nc1C,-9,-4,0,-1,-10,-1,.
O=C(/C=C/c1cn(-c2ccccc2)nc1-c1ccccc1)Nc1ccc(C(=O)O)cc1,-20,-15,4,-6,-8,-52,.
CN(C(=O)c1ccc(NC(=O)Cc2ccccc2)cc1)c1ccccc1,-5,-14,0,2,-12,-8,.
O=C(N/N=C\c1ccc(CNS(=O)(=O)c2ccccc2)o1)C(=O)Nc1ccc(F)cc1,2,-9,1,0,-6,38*,4
CCOC(=O)c1c(C)[nH]c(C)c1-c1ccccc1OC,-5,-6,0,1,-2,-6,.
CCOc1ccc(NC(=O)c2ccc(NC(=O)Cc3n[nH]c(=O)c4ccccc34)cc2)cc1,-2,-2,0,-1,-12,111*,-7
O=C(C[C@H]1C/C=C\CC[C@H](Cc2ccc(F)cc2)C(=O)O[C@H](c2ccccc2)CNC1=O)N[C@H](CO)Cc1ccccc1,-5,6,5,1,-1,48*,0
Cc1ccc2oc(-c3ccc(NC(=O)c4cccnc4)cc3)nc2c1,-3,-1,4,-2,-4,-5,.
Cc1ccc(-n2nc3c(=O)n(C(C)C(=O)NCc4ccccc4Cl)nc(C)c3c2C)cc1 (centres undefined),-5,-8,1,-2,-3,28*,1
COC(=O)COc1ccc2oc(=O)cc(-c3cc4cccc(OC)c4o3)c2c1,-3,-8,2,-2,-10,52*,1
COc1cc(/C=C/c2cccc[n+]2C)ccc1OCC(=O)Nc1ccccc1C,-2,-3,0,-2,-5,-10,.
CCc1nnc(NC(=O)CSc2ccc(-c3nc4ccccc4[nH]3)cn2)s1,-3,-12,2,-2,-16,48*,5
CC(=O)Nc1ccc(NC(=O)C2CCCN(S(=O)(=O)c3ccc(-n4cnnn4)cc3)C2)cc1 (centres undefined),0,-5,-1,-1,-1,23*,0
Cc1cc([N+](=O)[O-])c(C)cc1-c1ccc(/C=N/NC(=O)Cn2nnnc2N)o1,-5,4,2,.,-3,33*,6
O=C(Nc1cnc2ccccn2c1=O)c1ccc(Cl)cc1Cl,-38,-8,0,-1,-5,19*,5
Cc1ccc(C)c(Cn2c3ccccc3c3cnn(CC(=O)NCc4ccccn4)c(=O)c32)c1,.,-5,1,-1,-4,21*,1

# Screens (PubChem)
